Legend:
[1] = molecular target: T1, Transient receptor potential cation channel subfamily V member 1 (Homo sapiens, UniProt Q8NER1); assay: Agonist activity at human recombinant TRPV1 expressed in HEK293 cells assessed as increase in intracellular calcium level; format: functional, cell-based
Outline: (§1)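 Stably transfected HEK-293 cells loaded 1 h at 25 °C with 4 µM Fluo-4 AM, washed, resuspended in Tyrode's buffer pH 7.4. Efficacy relative to 4 µM ionomycin. EC50 is the concentration giving half-maximal [Ca2+]i rise, by sigmoidal fit. At least triplicate.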

[2] = molecular target: T1, Transient receptor potential cation channel subfamily V member 1; assay: Agonist activity at human recombinant TRPV1 expressed in HEK293 cells assessed as increase in intracellular calcium level relative to ionomycin; format: functional, cell-based
Outline: as §1, with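 “7.4. Fluorescence (ex 488/em 516 nm) read at 25 °C with stirring, before and after compound at various concentrations.” for “7.4.”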

[3] = molecular target: Cannabinoid receptor 2 (Homo sapiens, UniProt P34972); assay: Displacement of [3H]CP-55940 from human recombinant CB2 receptor expressed in HEK293 cell membrane; format: cell membranes
Chain of Cannabinoid receptor 2 (P34972 whole entry): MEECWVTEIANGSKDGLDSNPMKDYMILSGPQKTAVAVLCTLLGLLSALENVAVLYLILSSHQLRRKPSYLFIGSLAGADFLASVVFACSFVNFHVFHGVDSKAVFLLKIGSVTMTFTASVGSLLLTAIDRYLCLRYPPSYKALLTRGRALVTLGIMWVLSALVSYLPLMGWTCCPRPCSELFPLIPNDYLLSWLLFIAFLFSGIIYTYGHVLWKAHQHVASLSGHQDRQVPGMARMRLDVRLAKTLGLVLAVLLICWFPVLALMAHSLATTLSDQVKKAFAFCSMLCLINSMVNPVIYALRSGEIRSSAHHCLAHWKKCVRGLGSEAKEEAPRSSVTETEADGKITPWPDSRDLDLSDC

[4] = molecular target: Cannabinoid receptor 1 (Mus musculus, UniProt P47746); assay: Agonist activity at CB1 receptor expressed in mouse brain membrane by [35S]GTPgammaS binding assay; format: functional, cell membranes
Chain of Cannabinoid receptor 1 (Mus musculus, UniProt P47746) (P47746 whole entry): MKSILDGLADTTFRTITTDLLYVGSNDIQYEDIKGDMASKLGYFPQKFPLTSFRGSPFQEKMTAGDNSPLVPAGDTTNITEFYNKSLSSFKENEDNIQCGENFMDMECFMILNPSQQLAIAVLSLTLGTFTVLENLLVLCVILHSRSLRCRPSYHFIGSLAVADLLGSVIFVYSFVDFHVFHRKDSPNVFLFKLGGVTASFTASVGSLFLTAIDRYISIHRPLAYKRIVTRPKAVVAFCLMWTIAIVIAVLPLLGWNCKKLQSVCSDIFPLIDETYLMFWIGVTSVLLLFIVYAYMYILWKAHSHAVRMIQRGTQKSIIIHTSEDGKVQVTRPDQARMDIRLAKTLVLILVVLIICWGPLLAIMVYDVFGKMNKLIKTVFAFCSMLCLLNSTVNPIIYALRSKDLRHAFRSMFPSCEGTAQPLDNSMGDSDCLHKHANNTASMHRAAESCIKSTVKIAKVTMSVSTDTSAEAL
Outline: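 Mouse brain membranes (10 µg/mL) preincubated 30 min at 30 °C with adenosine deaminase 0.5 U/mL, in Tris buffer with MgCl2, EDTA, NaCl, DTT, 0.1% BSA, 0.1 nM [35S]GTPγS, 30 µM GDP; compounds 60 min at 30 °C. Nonspecific with 30 µM GTPγS. Filtration, scintillation counting. 0.1% DMSO vehicle. Basal subtracted; EC50 and Emax by sigmoid nonlinear regression.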

[5] = molecular target: Cannabinoid receptor 1 (Homo sapiens, UniProt P21554); assay: Displacement of [3H]CP-55940 from human recombinant CB1 receptor expressed in HEK293 cell membrane; format: cell membranes
Chain of Cannabinoid receptor 1 (Homo sapiens, UniProt P21554) (P21554 whole entry): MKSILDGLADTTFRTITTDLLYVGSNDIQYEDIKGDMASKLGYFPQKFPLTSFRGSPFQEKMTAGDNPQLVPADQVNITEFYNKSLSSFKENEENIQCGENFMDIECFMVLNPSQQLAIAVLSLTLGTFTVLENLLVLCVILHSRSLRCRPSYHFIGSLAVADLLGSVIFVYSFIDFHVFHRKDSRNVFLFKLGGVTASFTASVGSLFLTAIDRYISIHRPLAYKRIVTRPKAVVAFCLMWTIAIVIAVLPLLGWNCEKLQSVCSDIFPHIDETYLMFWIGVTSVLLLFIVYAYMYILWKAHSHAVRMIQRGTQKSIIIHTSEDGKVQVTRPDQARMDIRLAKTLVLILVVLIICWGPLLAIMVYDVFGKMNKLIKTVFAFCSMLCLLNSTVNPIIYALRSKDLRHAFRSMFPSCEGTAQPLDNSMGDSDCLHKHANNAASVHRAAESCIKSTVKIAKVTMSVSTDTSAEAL

T1 sequence (Q8NER1 whole entry): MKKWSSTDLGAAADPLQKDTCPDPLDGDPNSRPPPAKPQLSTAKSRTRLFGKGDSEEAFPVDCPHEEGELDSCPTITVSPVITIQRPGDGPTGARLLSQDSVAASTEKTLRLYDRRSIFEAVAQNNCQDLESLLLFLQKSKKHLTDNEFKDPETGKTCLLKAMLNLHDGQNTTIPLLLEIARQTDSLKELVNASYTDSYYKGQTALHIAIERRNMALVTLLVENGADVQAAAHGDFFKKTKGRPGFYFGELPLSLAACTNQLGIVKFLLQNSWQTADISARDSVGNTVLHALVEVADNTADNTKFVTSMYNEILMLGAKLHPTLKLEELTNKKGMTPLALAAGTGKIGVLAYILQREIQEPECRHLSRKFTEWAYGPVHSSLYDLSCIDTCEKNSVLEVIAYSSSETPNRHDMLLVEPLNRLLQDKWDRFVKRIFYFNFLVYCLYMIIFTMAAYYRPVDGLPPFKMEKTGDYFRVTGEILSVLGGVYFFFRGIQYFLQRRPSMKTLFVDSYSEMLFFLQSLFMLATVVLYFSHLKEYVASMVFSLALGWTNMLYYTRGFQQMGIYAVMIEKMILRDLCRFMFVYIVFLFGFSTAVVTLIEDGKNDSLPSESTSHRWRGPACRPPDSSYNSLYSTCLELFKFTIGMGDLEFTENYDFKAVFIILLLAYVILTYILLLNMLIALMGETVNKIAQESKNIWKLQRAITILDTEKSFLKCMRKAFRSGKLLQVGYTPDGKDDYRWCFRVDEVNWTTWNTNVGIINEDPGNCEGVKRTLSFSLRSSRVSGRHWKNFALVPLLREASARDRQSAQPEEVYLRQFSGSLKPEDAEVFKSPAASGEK

Row | SMILES | EC50 [1] [µM] | Emax [2] [%] | Ki [3] [µM] | EC50 [4] [µM] | Ki [5] [µM]
1 | CCCCCCC(C)(C)c1ccc([C@@H]2C[C@H](O)CC[C@H]2CCCO)c(O)c1 [CP-55940] | 0.01 | 83 |  |  | 
2 | CCCCCCCC/C=C\CCCCCCCC(=O)N[C@@H]1C[C@@H]1O (racemic) | 3.7 |  | 0.34 |  | 
3 | CCCCCCCC/C=C\CCCCCCCC(=O)N[C@@H]1C[C@@H]1O [listing 1 of 2 here] | 0.15 |  | 2.04 |  | 
4 | CCCCC/C=C\C/C=C\C/C=C\C/C=C\CCCC(=O)N[C@@H]1C[C@@H]1O [listing 1 of 2 here] | 0.61 |  | 0.2 |  | 
5 | CCCCC/C=C\C/C=C\C/C=C\C/C=C\CCCC(=O)N[C@@H]1C[C@H]1O [listing 1 of 2 here] | 0.023 |  | 0.19 | 0.78 | 
6 | CCCCCCCC/C=C\CCCCCCCC(=O)N[C@@H]1C[C@@H]1O [listing 2 of 2 here] |  | 62.5 |  |  | 
7 | CCCCC/C=C\C/C=C\C/C=C\C/C=C\CCCC(=O)N[C@@H]1C[C@@H]1O (racemic) | 1.9 |  | 0.15 |  | 
8 | CCCCC/C=C\C/C=C\C/C=C\C/C=C\CCCC(=O)N[C@@H]1C[C@@H]1O [listing 2 of 2 here] |  | 76.5 |  |  | 
9 | CCCCCCCC/C=C\CCCCCCCC(=O)N[C@@H]1C[C@H]1O [listing 1 of 2 here] |  | 72.5 |  |  | 
10 | CCCCCCCCCCCCCCCC(=O)NCCO [PALMIDROL] | > 10 |  | > 5 |  | > 5
11 | CCCCCCCCCCCCCCCC(=O)N[C@@H]1C[C@H]1O (racemic) | 0.04 |  | > 10 |  | > 10
12 | CCCCCCCC/C=C\CCCCCCCC(=O)N[C@@H]1C[C@H]1O (racemic) | 0.06 |  | 0.38 |  | 
13 | CCCCCCCC/C=C\CCCCCCCC(=O)N[C@@H]1C[C@H]1O [listing 2 of 2 here] | 0.013 |  | 4.41 |  | 
14 | CCCCC/C=C\C/C=C\C/C=C\C/C=C\CCCC(=O)N[C@H]1C[C@@H]1O | 0.047 | 75.7 | 0.29 | 2.55 | 
15 | CCCCC/C=C\C/C=C\C/C=C\C/C=C\CCCC(=O)NCCO [ANANDAMIDE] | 0.2 |  |  |  | 
16 | COc1cc(CNC(=O)CCCC/C=C/C(C)C)ccc1O [CAPSAICIN] |  |  | > 10 |  | 
17 | CCCCCCCCCCCCCCCC(=O)N[C@@H]1C[C@@H]1O (racemic) | 26.4 |  | > 10 |  | > 10
18 | CCCCCCCC/C=C\CCCCCCCC(=O)NCCO [OLEOYLETHANOLAMIDE] | 3.65 |  | > 10 |  | 
19 | CCCCC/C=C\C/C=C\C/C=C\C/C=C\CCCC(=O)N[C@@H]1C[C@H]1O [listing 2 of 2 here] |  | 80.3 |  |  | 
20 | CCCCC/C=C\C/C=C\C/C=C\C/C=C\CCCC(=O)N[C@H]1C[C@H]1O | 2.4 | 65.8 | 0.19 |  | 
21 | CCCCC/C=C\C/C=C\C/C=C\C/C=C\CCCC(=O)N[C@@H]1C[C@H]1O (racemic) | 0.05 |  | 0.24 |  | 

Source: ChEMBL document CHEMBL1138475, “Conformationally constrained fatty acid ethanolamides as cannabinoid and vanilloid receptor probes” (J Med Chem, 2009)
